Experimental data of several laboratories.
Lines come from different studies, so protocols differ.
Target: Mu-type opioid receptor (Oprm1, Rattus norvegicus, UniProt P33535)

Oc1cccc([C@@]23CCC[C@@H]([C@@H]2O)N(CC=Cc2ccccc2)CC3)c1  Ki (ligand displacement; radioligand): 25 nM
Cc1cc(O)cc(C)c1C[C@H](N)C(=O)N1CCc2ccc(Cc3cccc([N+](=O)[O-])c3)cc2C1  Ki (ligand displacement; radioligand; cell membranes): 3.1 nM
Cc1cc(O)cc(C)c1C[C@H](N)C(=O)N[C@H](CCCNC(=N)N)C(=O)N[C@@H](Cc1c(C)cccc1C(C)C)C(=O)N[C@@H](CCCCN)C(N)=O  Ki (ligand displacement; radioligand; cell membranes): 0.155 nM
Cc1cc(O)cc(C)c1C[C@H](N)C(=O)N1CCc2ccc(Cc3ccccc3N)cc2C1  Ki (ligand displacement; radioligand; cell membranes): 2.1 nM
Cc1cccc(C)c1C[C@H](NC(=O)[C@@H](CCCNC(=N)N)NC(=O)[C@@H](N)Cc1c(C)cc(O)cc1C)C(=O)N[C@@H](CCCCN)C(N)=O  Ki (ligand displacement; radioligand; cell membranes): 0.00935 nM
CCCC[C@@H](NC(=O)[C@@H](N)Cc1c(C)cc(O)cc1C)C(=O)NCC(=O)N[C@@H](Cc1ccc(F)cc1)C(=O)N(C)CCC[C@@]1(c2ccc(F)cc2)OCc2cc(C#N)ccc21  Ki (cell-free assay): 1 nM
Cc1cc(O)cc(C)c1C[C@H](N)C(=O)N[C@H](CCCNC(=N)N)C(=O)N[C@@H](Cc1c[nH]c2ccccc12)C(=O)N[C@@H](CCCCN)C(N)=O  Ki (ligand displacement; radioligand; cell membranes): 0.0991 nM
C[C@@H](NC(=O)C[C@@H](N)Cc1ccc(O)cc1)C(=O)NCC(=O)N[C@@H](Cc1ccccc1)C(=O)NNC(=O)[C@H](Cc1ccccc1)NC(=O)CNC(=O)[C@@H](C)NC(=O)C[C@@H](N)Cc1ccc(O)cc1  Ki (ligand displacement; radioligand): 62 nM
C[C@@H](NC(=O)[C@@H](N)Cc1ccc(O)cc1)C(=O)NCC(=O)N[C@@H](Cc1ccc(Cl)cc1)C(=O)N(C)CCC[C@@]1(c2ccc(F)cc2)OCc2cc(C#N)ccc21  Ki (cell-free assay): 7 nM
Cc1cc(O)cc(C)c1C[C@H](C)C(=O)N[C@@H]1C/C=C\CC[C@@H](C(N)=O)NC(=O)[C@H](Cc2ccccc2)NC(=O)[C@H](Cc2ccccc2)NC1=O  Ki (ligand displacement; radioligand; cell membranes): 7.44 nM
Cc1cc(O)cc(C)c1C[C@H](N)C(=O)N1CCc2ccc(Cc3ccc(N)cc3)cc2C1  Ki (ligand displacement; radioligand; cell membranes): 47 nM
CCCC[C@@H](NC(=O)[C@@H](N)Cc1ccc(O)cc1)C(=O)NCC(=O)N[C@@H](Cc1ccc(F)cc1)C(=O)N(C)CCC[C@@]1(c2ccc(F)cc2)OCc2cc(C#N)ccc21  Ki (cell-free assay): 16 nM
Cc1cc(O)cc(C)c1C[C@H](C)C(=O)N[C@@H]1CCCCC[C@@H](C(N)=O)NC(=O)[C@H](Cc2ccccc2)NC(=O)[C@H](Cc2ccccc2)NC1=O  Ki (ligand displacement; radioligand; cell membranes): 18.3 nM
Cc1cccc(Cc2ccc3c(c2)CN(C(=O)[C@@H](N)Cc2c(C)cc(O)cc2C)CC3)c1  Ki (ligand displacement; radioligand; cell membranes): 3.1 nM
